Measurements published in PubChem BioAssay AID743243 (The Scripps Research Institute Molecular Screening Center, 2013).
Active and inactive are the calls of the source.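 The calls were made as follows: active = IC50 of 10 µM or lower; inactive = IC50 above 10 µM.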

Biological target: ADP-ribosylation factor GTPase-activating protein 1 (Rattus norvegicus) (UniProt Q62848)
Test: rat ARFGAP1 inhibitor potency curves, late-stage follow-up, biochemical, fluorescence polarization, round 000 (AID 743243)
Details: ARFGAP1-stimulated ARF1 GTP hydrolysis, GDP fluorescence polarization
Method in brief: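 Material: rat Arfgap1 GAP domain, residues 1-136; Compound dosing: triplicate series, top 165 µM; Reagent: human Δ17 ARF1 bound to GTP; Replication: triplicate; Technique: fluorescence polarization, Alexa 633-GDP tracer displaced from anti-GDP antibody, ex 620/em 688 nm; Incubation: 20 min preincubation, 120 min reaction, 25 °C.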

Sequence of ADP-ribosylation factor GTPase-activating protein 1 (Rattus norvegicus) (Q62848 1-136 limits assumed): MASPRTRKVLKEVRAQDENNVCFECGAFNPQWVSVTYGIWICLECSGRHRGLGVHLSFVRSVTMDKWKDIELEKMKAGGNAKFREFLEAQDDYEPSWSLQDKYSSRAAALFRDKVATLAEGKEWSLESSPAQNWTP

IC50	SMILES
> 165 µM (inactive)	CC(CNc1nc2c(-c3cccc(F)c3)nnn2c2ccccc12)c1ccccc1 (stereo not drawn)
> 165 µM (inactive)	Fc1cccc(-c2nnn3c2nc(NCCc2ccccc2)c2ccccc23)c1
> 165 µM (inactive)	Fc1cccc(-c2nnn3c2nc(NCc2ccc4c(c2)OCO4)c2ccccc23)c1
inactive	NS(=O)(=O)c1ccc(CCNc2nc3c(-c4ccc(Cl)cc4)nnn3c3ccccc23)cc1
inactive	COc1ccc(CNc2nc3c(-c4cccc(F)c4)nnn3c3ccccc23)cc1
inactive	Cc1cccc(-c2nnn3c2nc(NCCc2ccc(S(N)(=O)=O)cc2)c2ccccc23)c1
> 165 µM (inactive)	Fc1cccc(-c2nnn3c2nc(NCCc2ccc(Cl)cc2)c2ccccc23)c1
> 165 µM (inactive)	Fc1cccc(-c2nnn3c2nc(NCCc2ccccc2)c2ccc(Cl)cc23)c1
inactive	Cc1cccc(-c2nnn3c2nc(NCCc2ccc(S(N)(=O)=O)cc2)c2ccc(Cl)cc23)c1
> 165 µM (inactive)	COc1ccc(CCNc2nc3c(-c4cccc(F)c4)nnn3c3cc(Cl)ccc23)cc1OC
inactive	NS(=O)(=O)c1ccc(CCNc2nc3c(-c4cccc(F)c4)nnn3c3ccccc23)cc1
6.9 µM	NS(=O)(=O)c1ccc(CCNc2nc3c(-c4cccc(C(F)(F)F)c4)nnn3c3ccccc23)cc1
> 165 µM (inactive)	COc1ccc(CNc2nc3c(-c4cccc(F)c4)nnn3c3cc(Cl)ccc23)cc1
> 165 µM (inactive)	Cc1ccc(CNc2nc3c(-c4cccc(F)c4)nnn3c3cc(Cl)ccc23)cc1
inactive	NS(=O)(=O)c1ccc(CCNc2nc3c(-c4cccc(Cl)c4)nnn3c3ccccc23)cc1

More lines, now with the values behind:

SMILES	IC50
O=C1c2ccc(Oc3ccc(Br)cc3)cc2C(=O)N1c1cccc2ncccc12	inactive
O=C(OCC(=O)c1cccs1)c1ccc2c(c1)C(=O)N(c1cccc3ccccc13)C2=O	> 165 µM (inactive)
Cc1ccc(C(=O)COC(=O)c2ccc3c(c2)C(=O)N(c2cccc4ncccc24)C3=O)cc1	> 165 µM (inactive)
Cc1ccc(N2C(=O)c3ccc(C(=O)N4c5ccccc5CC4C)cc3C2=O)cc1 (stereo not drawn)	> 165 µM (inactive)
O=C(NCC1CCCO1)c1ccc2c(c1)C(=O)N(c1cccc3ccccc13)C2=O (stereo not drawn)	> 165 µM (inactive)
O=C(NCc1ccco1)c1ccc2c(c1)C(=O)N(c1ccc(C(=O)c3ccccc3)cc1)C2=O	> 165 µM (inactive)
CC(C)CNC(=O)c1ccc2c(c1)C(=O)N(c1ccccc1-c1ccccc1)C2=O	> 165 µM (inactive)
O=C(NCC1CCCO1)c1ccc2c(c1)C(=O)N(c1ccccc1-c1ccccc1)C2=O (stereo not drawn)	> 165 µM (inactive)
Cc1ccc(C(=O)COC(=O)c2ccc3c(c2)C(=O)N(c2cccc4ccccc24)C3=O)cc1	> 165 µM (inactive)
O=C(NCCc1nc2ccccc2[nH]1)c1ccc2c(c1)C(=O)N(c1ccc(F)cc1)C2=O	> 165 µM (inactive)
O=C1c2ccccc2C(=O)N1c1cccc2ncccc12	> 165 µM (inactive)
Cc1ccc(N2C(=O)c3ccc(C(=O)OCC(=O)c4ccccc4)cc3C2=O)c(C)c1	> 165 µM (inactive)
O=C(COC(=O)c1ccc2c(c1)C(=O)N(c1cccc(Cl)c1Cl)C2=O)c1ccccc1	> 165 µM (inactive)
Cc1cccc(N2C(=O)c3ccc(C(=O)NC4CCCCC4)cc3C2=O)c1C	> 165 µM (inactive)
Cc1ccc(Oc2ccc3c(c2)C(=O)N(c2cccc4ncccc24)C3=O)cc1C	> 165 µM (inactive)
COc1ccccc1N1C(=O)c2ccc(C(=O)OCC(=O)c3ccc(Br)cc3)cc2C1=O	> 165 µM (inactive)
Cc1ccc(N2C(=O)c3ccc(C(=O)OCC(=O)C(C)(C)C)cc3C2=O)cc1	> 165 µM (inactive)

SMILES	IC50
CCCOC(=O)c1ccc2c(c1)C(=O)N(c1cccc3ccccc13)C2=O	> 165 µM (inactive)
COc1ccccc1Oc1ccc2c(c1)C(=O)N(c1cccc3ncccc13)C2=O	> 165 µM (inactive)
O=C(COC(=O)c1ccc2c(c1)C(=O)N(c1ccccc1Cl)C2=O)c1ccc(Br)cc1	> 165 µM (inactive)
Cc1ccc(N2C(=O)c3ccc(C(=O)N4CCN(Cc5ccccc5)CC4)cc3C2=O)cc1	> 165 µM (inactive)
O=C1c2cc(Cl)c(Cl)cc2C(=O)N1c1cccc2ncccc12	> 165 µM (inactive)
O=C(COC(=O)c1ccc2c(c1)C(=O)N(c1cccc(Cl)c1Cl)C2=O)c1ccc(F)cc1	> 165 µM (inactive)
Cc1ccc(C(=O)C(C)OC(=O)c2ccc3c(c2)C(=O)N(c2cccc(Cl)c2Cl)C3=O)cc1 (stereo not drawn)	> 165 µM (inactive)
O=C(NC1CCCCC1)c1ccc2c(c1)C(=O)N(c1ccccc1-c1ccccc1)C2=O	> 165 µM (inactive)
O=C(COC(=O)c1ccc2c(c1)C(=O)N(c1cccc3ncccc13)C2=O)c1ccc(Cl)cc1	2.13 µM
COc1cccc(C(=O)COC(=O)c2ccc3c(c2)C(=O)N(c2cccc(C(F)(F)F)c2)C3=O)c1	> 165 µM (inactive)
Cc1cccc(Oc2ccc(N3C(=O)c4ccc(C(=O)OCC(=O)Nc5cccc(C)c5C)cc4C3=O)cc2)c1	> 165 µM (inactive)
O=C(COC(=O)c1ccc2c(c1)C(=O)N(c1cc(C(F)(F)F)ccc1Cl)C2=O)c1ccccc1	> 165 µM (inactive)
CC(C)(C)NC(=O)c1ccc2c(c1)C(=O)N(c1ccccc1-c1ccccc1)C2=O	> 165 µM (inactive)
CCOCCCNC(=O)c1ccc2c(c1)C(=O)N(c1ccc(Cn3cncn3)cc1)C2=O	> 165 µM (inactive)
COc1cccc(C(=O)COC(=O)c2ccc3c(c2)C(=O)N(c2ccc(F)cc2)C3=O)c1	> 165 µM (inactive)
O=C(COC(=O)c1ccc2c(c1)C(=O)N(c1cccc(C(F)(F)F)c1)C2=O)c1ccc(Cl)cc1	> 165 µM (inactive)
